Results from ChEMBL document CHEMBL1133699, “Phenyl beta-methoxyacrylates: a new antimalarial pharmacophore” (J Med Chem, 2000).
≈ marks a conversion by molar mass, not a printed value.

Legend:
Plasmodium falciparum [1] = experiment: In vitro antimalarial activity against chloroquine-resistant Plasmodium falciparum K1; format: functional, organism-based
Method in brief: (§1)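 Asynchronous P. falciparum cultured in human type A+ erythrocytes, RPMI 1640 with 0.5% AlbuMAX, 25 mM HEPES, 25 mM NaHCO3 (pH 7.3), hypoxanthine, neomycin; 37 °C, 3% O2/4% CO2/93% N2. Compounds were dissolved in DMSO and titrated in duplicate over a 64-fold range. Initial parasitemia was 0.75% at 2.5% hematocrit. Growth was read by [3H]hypoxanthine incorporation, with label added 16 h before the end. IC50 was taken by linear interpolation.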

[2] = Growth inhibition of Plasmodium berghei was tested in vivo in male albino mice (Mus musculus) after subcutaneous administration of a dose of 50 mg/kg; format: functional; conditions: sc, read-out: GI
Method in brief: (§2)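 Mice 25 ± 2 g infected iv on day 0 with 2×10^7 P. berghei ANKA-infected donor erythrocytes. Compound dissolved or suspended in 7% Tween-80, 3% ethanol in water, single dose 24 h post-infection (0.01 mL/g), 3 mice/group. Giemsa blood smears at day 3 (72 h post-infection). Parasitemia counted microscopically; reduction calculated versus untreated controls (=100%). ED50/90 determined by dose titration.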

Plasmodium falciparum [3] = experiment: In vitro antimalarial activity against chloroquine-sensitive Plasmodium falciparum NF54; format: functional, organism-based; method in brief: as §1
[4] = Growth inhibition of Plasmodium berghei was tested in vivo in male albino mice (Mus musculus) after oral administration of a dose of 50 mg/kg; format: functional; conditions: read-out: GI; method in brief: as §2
[5] = Growth inhibition of Plasmodium berghei was tested in vivo in male albino mice (Mus musculus) after subcutaneous administration of a dose of 10 mg/kg; format: functional; conditions: sc, read-out: GI; method in brief: as §2
[6] = Growth inhibition of Plasmodium berghei was tested in vivo in male albino mice (Mus musculus) after oral administration of a dose of 10 mg/kg; format: functional; conditions: read-out: GI; method in brief: as §2
[7] = Effective dose was determined in vivo for 50% parasite (Plasmodium berghei) reduction in the male albino mice after oral administration; format: functional; conditions: Mus musculus; method in brief: as §2
[8] = Effective dose was determined in vivo for 50% parasite (Plasmodium berghei) reduction in the male albino mice after subcutaneous administration; format: functional; conditions: Mus musculus, sc; for ED90: in the assay text read “90% parasite” for “50% parasite”; method in brief: as §2
[9] = Effective dose was determined in vivo for 90% parasite (Plasmodium berghei) reduction in the male albino mice after subcutaneous administration; format: functional; conditions: Mus musculus, sc; method in brief: as §2
[10] = Effective dose was determined in vivo for 90% parasite (Plasmodium berghei) reduction in the male albino mice after oral administration; format: functional; conditions: Mus musculus; method in brief: as §2
[11] = Growth inhibition of Plasmodium berghei was tested in vivo in male albino mice (Mus musculus) after subcutaneous administration of a dose of 100 mg/kg; format: functional; conditions: sc, read-out: GI; method in brief: as §2
[12] = Growth inhibition of Plasmodium berghei was tested in vivo in male albino mice (Mus musculus) after oral administration of a dose of 100 mg/kg; format: functional; conditions: read-out: GI; method in brief: as §2

CO/C=C(/C(=O)OC)c1ccccc1/C=C/C=C/c1ccccc1
IC50 (Plasmodium falciparum [1]): 3.7 ng/mL (≈ 11.5 nM)
inhibition in vivo at 50 mg/kg [2]: 0%
IC50 (Plasmodium falciparum [3]): 0.8 ng/mL (≈ 2.5 nM)
inhibition in vivo at 50 mg/kg [4]: 0%

CO/C=C(/C(=O)OC)c1ccccc1/C=C/C=C/c1ccc(F)cc1Cl
IC50 (Plasmodium falciparum [1]): 0.19 ng/mL (≈ 0.51 nM)
inhibition in vivo at 10 mg/kg [5]: 100%
IC50 (Plasmodium falciparum [3]): 0.06 ng/mL (≈ 0.161 nM)
inhibition in vivo at 10 mg/kg [6]: 92%

O=C1C(O)=C([C@H]2CC[C@H](c3ccc(Cl)cc3)CC2)C(=O)c2ccccc21 [ATOVAQUONE]
IC50 (Plasmodium falciparum [1]): 0.41 ng/mL (≈ 1.12 nM)
IC50 (Plasmodium falciparum [3]): 0.11 ng/mL (≈ 0.3 nM)
ED50 [7]: 0.05 mg/kg
ED50 [8]: 0.04 mg/kg
ED90 [9]: 0.9 mg/kg
ED90 [10]: 0.1 mg/kg

CCN(CC)CCCC(C)Nc1ccnc2cc(Cl)ccc12 (stereo not drawn) [CHLOROQUINE]
ED50 [7]: 2.4 mg/kg
ED50 [8]: 1.5 mg/kg
ED90 [9]: 3.3 mg/kg
ED90 [10]: 5 mg/kg

CO/C=C(/C(=O)OC)c1ccccc1/C=C/C=C/c1ccc(C)cc1C
IC50 (Plasmodium falciparum [1]): 0.05 ng/mL (≈ 0.143 nM)
inhibition in vivo at 10 mg/kg [5]: 100%
IC50 (Plasmodium falciparum [3]): 0.03 ng/mL (≈ 0.0861 nM)
inhibition in vivo at 10 mg/kg [6]: 100%
ED50 [7]: 1.11 mg/kg
ED50 [8]: 0.33 mg/kg
ED90 [8]: 0.72 mg/kg
ED90 [10]: 2.65 mg/kg

CO/C=C(/C(=O)OC)c1ccc(/C=C/C=C/c2ccc(C(F)(F)F)cc2C(F)(F)F)cc1
IC50 (Plasmodium falciparum [1]): > 5000 ng/mL
IC50 (Plasmodium falciparum [3]): > 5000 ng/mL
inhibition in vivo at 100 mg/kg [11]: 0%
inhibition in vivo at 100 mg/kg [12]: 0%

CO/C=C(/C(=O)OC)c1cccc(/C=C/C=C/c2ccc(C(F)(F)F)cc2C(F)(F)F)c1
IC50 (Plasmodium falciparum [1]): 396 ng/mL (≈ 869 nM)
IC50 (Plasmodium falciparum [3]): 176 ng/mL (≈ 385 nM)
inhibition in vivo at 100 mg/kg [11]: 0%
inhibition in vivo at 100 mg/kg [12]: 0%

CO/C=C(/C(=O)OC)c1ccccc1/C=C/C=C/c1ccc(Cl)cc1Cl
IC50 (Plasmodium falciparum [1]): 0.1 ng/mL (≈ 0.257 nM)
inhibition in vivo at 10 mg/kg [5]: 100%
IC50 (Plasmodium falciparum [3]): 0.03 ng/mL (≈ 0.0771 nM)
inhibition in vivo at 10 mg/kg [6]: 100%
ED50 [7]: 1.07 mg/kg
ED50 [8]: 0.69 mg/kg
ED90 [8]: 1.8 mg/kg
ED90 [10]: 4.03 mg/kg

CO/N=C(/C(=O)OC)c1ccccc1/C=C/C=C/c1ccccc1C(F)(F)F
IC50 (Plasmodium falciparum [1]): 1.4 ng/mL (≈ 3.6 nM)
IC50 (Plasmodium falciparum [3]): 0.4 ng/mL (≈ 1.03 nM)
inhibition in vivo at 100 mg/kg [11]: 44%
inhibition in vivo at 100 mg/kg [12]: 46%

CO/C=C(/C(=O)OC)c1ccccc1/C=C/C=C/c1cccc(Br)c1
IC50 (Plasmodium falciparum [1]): 31.4 ng/mL (≈ 78.6 nM)
inhibition in vivo at 50 mg/kg [2]: 0%
IC50 (Plasmodium falciparum [3]): 6.1 ng/mL (≈ 15.3 nM)
inhibition in vivo at 50 mg/kg [4]: 0%

CO/C=C(/C(=O)OC)c1ccccc1/C=C/c1ccc(-c2ccccc2C(F)(F)F)o1
IC50 (Plasmodium falciparum [1]): 1.8 ng/mL (≈ 4.2 nM)
IC50 (Plasmodium falciparum [3]): 0.39 ng/mL (≈ 0.91 nM)

CO/N=C(\C(=O)OC)c1ccccc1C#CC#Cc1ccccc1C(F)(F)F
IC50 (Plasmodium falciparum [1]): 25.8 ng/mL (≈ 67 nM)
IC50 (Plasmodium falciparum [3]): 10.8 ng/mL (≈ 28 nM)
inhibition in vivo at 100 mg/kg [11]: 0%
inhibition in vivo at 100 mg/kg [12]: 0%

CO/C=C(/C(=O)OC)c1ccccc1/C=C/C=C/c1ccccc1Cl
IC50 (Plasmodium falciparum [1]): 0.39 ng/mL (≈ 1.1 nM)
inhibition in vivo at 10 mg/kg [5]: 77%
IC50 (Plasmodium falciparum [3]): 0.09 ng/mL (≈ 0.254 nM)
inhibition in vivo at 10 mg/kg [6]: 41%

CO/C=C(/C(=O)OC)c1ccccc1/C=C/C=C/c1cccc(F)c1
IC50 (Plasmodium falciparum [1]): 8.4 ng/mL (≈ 24.8 nM)
inhibition in vivo at 50 mg/kg [2]: 0%
IC50 (Plasmodium falciparum [3]): 1.5 ng/mL (≈ 4.43 nM)
inhibition in vivo at 50 mg/kg [4]: 0%

CO/C=C(/C(=O)OC)c1ccccc1/C=C/C=C/c1ccc(Cl)cc1
IC50 (Plasmodium falciparum [1]): 2 ng/mL (≈ 5.64 nM)
inhibition in vivo at 50 mg/kg [2]: 0%
IC50 (Plasmodium falciparum [3]): 0.52 ng/mL (≈ 1.47 nM)
inhibition in vivo at 50 mg/kg [4]: 0%

CO/N=C(/C(=O)OC)c1ccccc1C#CC#Cc1ccccc1C(F)(F)F
IC50 (Plasmodium falciparum [1]): 2280 ng/mL (≈ 5910 nM)
IC50 (Plasmodium falciparum [3]): 1390 ng/mL (≈ 3600 nM)
inhibition in vivo at 100 mg/kg [11]: 0%
inhibition in vivo at 100 mg/kg [12]: 0%

CO/N=C(/C(=O)OC)c1ccccc1CCCCc1ccccc1C(F)(F)F
IC50 (Plasmodium falciparum [1]): 15 ng/mL (≈ 38.1 nM)
IC50 (Plasmodium falciparum [3]): 6.4 ng/mL (≈ 16.3 nM)
inhibition in vivo at 100 mg/kg [11]: 0%
inhibition in vivo at 100 mg/kg [12]: 0%

CO/C=C(/C(=O)OC)c1ccccc1/C=C/C=C/c1cccc(OC)c1[N+](=O)[O-]
IC50 (Plasmodium falciparum [1]): 0.58 ng/mL (≈ 1.47 nM)
IC50 (Plasmodium falciparum [3]): 0.11 ng/mL (≈ 0.278 nM)

CO/C=C(/C(=O)OC)c1ccccc1/C=C/C=C/c1ccc(C(F)(F)F)cc1C(F)(F)F
IC50 (Plasmodium falciparum [1]): 0.13 ng/mL (≈ 0.285 nM)
inhibition in vivo at 10 mg/kg [5]: 100%
IC50 (Plasmodium falciparum [3]): 0.06 ng/mL (≈ 0.131 nM)
inhibition in vivo at 10 mg/kg [6]: 100%

CO/N=C(/C(=O)OC)c1ccccc1-c1ccc(-c2ccccc2C(F)(F)F)s1
IC50 (Plasmodium falciparum [1]): 60.8 ng/mL (≈ 145 nM)
IC50 (Plasmodium falciparum [3]): 23.7 ng/mL (≈ 56.5 nM)
inhibition in vivo at 100 mg/kg [11]: 0%
inhibition in vivo at 100 mg/kg [12]: 0%

CO/C=C(/C(=O)OC)c1ccccc1CSc1ccccc1C(F)(F)F
IC50 (Plasmodium falciparum [1]): 29 ng/mL (≈ 75.8 nM)
IC50 (Plasmodium falciparum [3]): 5.5 ng/mL (≈ 14.4 nM)
inhibition in vivo at 100 mg/kg [11]: 0%
inhibition in vivo at 100 mg/kg [12]: 0%

CO/C=C(/C(=O)OC)c1ccccc1CCCCc1ccccc1C(F)(F)F
IC50 (Plasmodium falciparum [1]): 1.53 ng/mL (≈ 3.9 nM)
IC50 (Plasmodium falciparum [3]): 0.54 ng/mL (≈ 1.38 nM)
inhibition in vivo at 100 mg/kg [11]: 99%
inhibition in vivo at 100 mg/kg [12]: 82%

CO/C=C(/C(=O)OC)c1ccccc1/C=C/c1ccccc1C(F)(F)F
IC50 (Plasmodium falciparum [1]): 7.8 ng/mL (≈ 21.5 nM)
IC50 (Plasmodium falciparum [3]): 3.01 ng/mL (≈ 8.31 nM)
inhibition in vivo at 100 mg/kg [11]: 0%
inhibition in vivo at 100 mg/kg [12]: 0%

CO/C=C(/C(=O)OC)c1ccccc1/C=C/C=C/c1ccccc1C#N
IC50 (Plasmodium falciparum [1]): 1.6 ng/mL (≈ 4.63 nM)
IC50 (Plasmodium falciparum [3]): 0.52 ng/mL (≈ 1.51 nM)
inhibition in vivo at 100 mg/kg [11]: 0%
inhibition in vivo at 100 mg/kg [12]: 0%

CO/C=C(/C(=O)OC)c1ccccc1CO/N=C(\C)c1ccccc1C(F)(F)F
IC50 (Plasmodium falciparum [1]): 0.65 ng/mL (≈ 1.6 nM)
IC50 (Plasmodium falciparum [3]): 0.17 ng/mL (≈ 0.417 nM)
inhibition in vivo at 100 mg/kg [11]: 0%
inhibition in vivo at 100 mg/kg [12]: 0%

CO/C=C(/C(=O)OC)c1ccccc1/C=C/CSc1ccccc1C(F)(F)F
IC50 (Plasmodium falciparum [1]): 2.51 ng/mL (≈ 6.15 nM)
IC50 (Plasmodium falciparum [3]): 1.75 ng/mL (≈ 4.28 nM)
inhibition in vivo at 100 mg/kg [11]: 91%
inhibition in vivo at 100 mg/kg [12]: 46%

CO/C=C(/C(=O)OC)c1ccccc1/C=C/C=C/c1ccccc1C(F)(F)F
IC50 (Plasmodium falciparum [1]): 0.15 ng/mL (≈ 0.386 nM)
inhibition in vivo at 10 mg/kg [5]: 100%
IC50 (Plasmodium falciparum [3]): 0.06 ng/mL (≈ 0.154 nM)
inhibition in vivo at 10 mg/kg [6]: 99%

CO/C=C(/C(=O)OC)c1ccccc1/C=C/C=C/c1cccc(C(F)(F)F)c1
IC50 (Plasmodium falciparum [1]): 16.7 ng/mL (≈ 43 nM)
inhibition in vivo at 50 mg/kg [2]: 0%
IC50 (Plasmodium falciparum [3]): 7.8 ng/mL (≈ 20.1 nM)
inhibition in vivo at 50 mg/kg [4]: 0%
